DNMT1 inh: blocks human DNA methyltransferase DNMT1; P26358; DNMT1 molecular beacon, Hinp1I cleavage, fluorescence; inhibition (reported as % activation of signal), % at 10 µM; 0.83% of 360,000 active; AID 588458; in the data active = inhibition above about 50%
GRK2 aptamer HTS: human GRK2 inhibition via aptamer displacement. P25098. bead flow cytometry, FAM-aptamer displacement from GRK2. inhibition of aptamer binding, % at 10 µM. 0.59% of 330,000 active. AID 488847;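 active = inhibition of aptamer binding above 40%, roughly 3 SD of noise, on plates passing a quality check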;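 also: median bead fluorescence of bound FAM aptamer so fluorescent compounds give negative values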
Scp-1 inhibitor: blocks human Scp-1 phosphatase activity; Recombinant Scp1, phosphopeptide, malachite green phosphate absorbance; 0.88% of 340,000 active; inhibition, % at 20 µM;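 active = inhibition above about 50% at 20 µM, limit read from the data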;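 also: plate controls were DMSO wells with enzyme for no effect and wells lacking enzyme for full effect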
Target sequence (Q9GZU7 76-261 limits assumed): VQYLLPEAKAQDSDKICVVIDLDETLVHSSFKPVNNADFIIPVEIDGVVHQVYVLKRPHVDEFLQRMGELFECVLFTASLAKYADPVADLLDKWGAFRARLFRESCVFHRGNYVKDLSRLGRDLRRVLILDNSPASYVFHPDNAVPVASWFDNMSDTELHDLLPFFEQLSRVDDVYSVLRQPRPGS
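Test system – truncated SCP-1 phosphatase (76-261aa) · Reagent – Phosphorylated 17-residue peptide substrate · Incubation – 45 min room-temperature reaction, 5 min colour, 30 min stabiliser · Detection – colorimetric phosphate reagent with accelerator and stabiliser, absorbance at 630 nm · Measure – % inhibition at 20 µM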
STEP block: STEP (human) phosphatase inhibition; recombinant STEP, OMFP fluorogenic substrate, fluorescence; 0.25% of 360,000 active; inhibition, % at 20 µM; AID 588621; P54829;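 active = inhibition at 20 µM, scaled per plate between control wells, above about 37%, limit read from the data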;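 also: 0% = DMSO with enzyme and substrate and 100% = substrate only without enzyme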
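material = STEP tyrosine phosphatase | reagent = fluorogenic phosphatase substrate OMFP at 25 µM final | doses = single compound dose of 20 µM, 1% DMSO final | schedule = 20 min reaction, room temperature, in the dark | measured by = fluorescence, 480/540 nm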
SUMO1-SIM PPI: alters human SUMO1 binding to SIM partners. P63165. SUMO1 binding to a labelled peptide, TR-FRET, 1 h. inhibition, % at 20 µM. 0.33% of 360,000 active. AID 602429; in the data active = inhibition above about 37%
Target sequence (P63165 whole entry, looked up): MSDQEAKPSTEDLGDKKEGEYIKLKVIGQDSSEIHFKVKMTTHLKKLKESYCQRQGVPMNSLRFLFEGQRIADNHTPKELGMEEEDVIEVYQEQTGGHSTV
LMPTP block: blocks human LMPTP phosphatase; recombinant LMPTP-A, OMFP fluorogenic substrate, fluorescence intensity; inhibition, % at 20 µM; 0.22% of 360,000 active;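 active = compounds that cut the enzyme signal by at least half of the control window in the single-dose screen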;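 also: plate controls were DMSO wells with enzyme plus substrate for no effect and substrate without enzyme for full effect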
Target sequence (P24666 whole entry, looked up): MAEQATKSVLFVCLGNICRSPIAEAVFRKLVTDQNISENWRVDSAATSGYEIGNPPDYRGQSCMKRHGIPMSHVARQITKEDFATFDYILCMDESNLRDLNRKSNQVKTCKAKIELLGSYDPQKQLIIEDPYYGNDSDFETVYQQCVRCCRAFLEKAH
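Test system – LMPTP-A enzyme · Amount – LMPTP-A at 0.625 nM final in the reaction · Buffer or medium – Bis-Tris pH 6.0, DTT, detergent · Reagent – OMFP 400 µM · Doses – single 20 µM dose · Schedule – reaction 50 min, room temperature, dark · Detection – fluorescence intensity of OMFP turnover product · Evaluation – percent inhibition versus substrate-only and uninhibited controls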
GRK2 inh confirm: confirmation of human GRK2 inhibitors displacing RNA aptamer; 4% of 2,000 active; aptamer displacement, % at 10 µM; bead-bound GRK2, FAM-aptamer displacement, flow cytometry; shares compounds with GRK2 aptamer HTS;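 active = aptamer displacement above 40%, near three times the noise of non-fluorescent compounds, on plates passing quality checks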;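 also: negative values mostly reflect intrinsic compound fluorescence rather than true enhancement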
Aptamer quench SP: quenches fluorescent RNA aptamer, GRK2 hit artifact. shares compounds with GRK2 aptamer HTS. 2,000 tested, under 10 active. fluorescence response (% of DMSO), % at 10 µM. Carboxyfluorescein RNA aptamer on beads, flow cytometry quenching; hits give low values. AID 504580;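 active = compounds that quench the bead-bound fluorescent RNA probe, cutting fluorescence to under half of the solvent control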;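 also: counterscreen run without GRK2 so only probe quenching by compound is measured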
Starred values were filed as active, the others as inactive. This is a sample that favours compounds with a hit; in the whole collection about 2.1% have one here.

CCOc1ccc(OCCC(=O)N2CCc3cc(OC)c(OC)cc3C2)cc1 was read as DNMT1 inh 0, GRK2 aptamer HTS 94*, Scp-1 inhibitor -15, STEP block 1, SUMO1-SIM PPI 3, LMPTP block 0, GRK2 inh confirm -3 and Aptamer quench SP 97.
For C=CCn1c(SCCN2CCOCC2)nc2c1c(=O)[nH]c(=O)n2C the results were DNMT1 inh 2, GRK2 aptamer HTS 28, Scp-1 inhibitor -4, STEP block 2, SUMO1-SIM PPI -5 and LMPTP block -2.
CCOC(=O)/C=C1\CN(Cc2cc(OC)c(OC)c(OC)c2)S(=O)(=O)c2ccccc21 was read as DNMT1 inh 6, GRK2 aptamer HTS 2, Scp-1 inhibitor 38, STEP block 4, SUMO1-SIM PPI 1 and LMPTP block 0.
`Cc1cnc(NC(=O)Cc2c[nH]c3ccccc23)s1` gave DNMT1 inh -2, GRK2 aptamer HTS 51*, Scp-1 inhibitor 0, STEP block 3, SUMO1-SIM PPI -1, LMPTP block -1, GRK2 inh confirm -1 and Aptamer quench SP 99.
For O=C(Nn1cnnc1)c1cc(Br)ccc1Cl the results were DNMT1 inh 1, GRK2 aptamer HTS 53*, Scp-1 inhibitor 1, STEP block 0, SUMO1-SIM PPI 1, LMPTP block -1, GRK2 inh confirm -1 and Aptamer quench SP 100.
For Nc1ccc(CCNc2ncnc3c2ncn3[C@@H]2O[C@H](CO)[C@@H](O)[C@H]2O)cc1 the results were DNMT1 inh 0, GRK2 aptamer HTS 0, Scp-1 inhibitor -1, STEP block -3, SUMO1-SIM PPI 3, LMPTP block -1, GRK2 inh confirm 0 and Aptamer quench SP 103.
`COc1ccc(C(=O)CC(=O)c2ccc(OC)cc2)cc1` gave DNMT1 inh -6, GRK2 aptamer HTS 1, Scp-1 inhibitor -19, STEP block 4, SUMO1-SIM PPI 1 and LMPTP block 3.
CC(=O)N(c1ccc(N(C(C)=O)S(=O)(=O)c2cccs2)cc1)S(=O)(=O)c1cccs1 was read as DNMT1 inh 0, GRK2 aptamer HTS 53*, Scp-1 inhibitor -5, STEP block 3, SUMO1-SIM PPI 5, LMPTP block -1, GRK2 inh confirm -2 and Aptamer quench SP 100.
`Cc1ccccc1CNC(=O)c1[nH]c(C(F)(F)F)nc1-c1ccccc1` gave DNMT1 inh 7, STEP block 0, SUMO1-SIM PPI 7 and LMPTP block -1.
Screening CC(Oc1cccc(Cl)c1)C(=O)Nc1ccncc1 (centres undefined) returned DNMT1 inh 1, GRK2 aptamer HTS 2, Scp-1 inhibitor 1, STEP block 0, SUMO1-SIM PPI 2 and LMPTP block -2.
Screening CCc1cccc(NC(=O)C2CCCN(c3ncnc4c3nc3n4CCCCC3)C2)c1 (centres undefined) returned DNMT1 inh -6, GRK2 aptamer HTS 0, Scp-1 inhibitor 3, STEP block -2, SUMO1-SIM PPI 5, LMPTP block 2, GRK2 inh confirm 4 and Aptamer quench SP 102.
`CC1CCN(C(=O)COC(=O)c2cccc(S(=O)(=O)N3CCOCC3)c2)CC1` gave DNMT1 inh 2, STEP block 0, SUMO1-SIM PPI -3 and LMPTP block -2.
Screening CCOC(=O)c1ccccc1NC(=O)COC(=O)c1ccccc1C(=O)N(C)c1ccccc1 returned DNMT1 inh 1, GRK2 aptamer HTS 44*, Scp-1 inhibitor -6, STEP block 1, SUMO1-SIM PPI 0, LMPTP block 2, GRK2 inh confirm -2 and Aptamer quench SP 98.
Screening Cn1c(CSCc2ccccc2)nnc1SCC(=O)Nc1nccs1 returned DNMT1 inh 0, GRK2 aptamer HTS 50*, Scp-1 inhibitor -7, STEP block -2, SUMO1-SIM PPI 0, LMPTP block -2, GRK2 inh confirm -2 and Aptamer quench SP 96.
For COC(=O)[C@]12CCCCC=C1N(Cc1cccc3ccccc13)C(=O)[C@H](CC(=O)N1CCCCC1)C2 the results were SUMO1-SIM PPI 3 and LMPTP block -1.
For O=C(COC(=O)c1ccc(CO)cc1)Nc1ccc2ccccc2c1 the results were DNMT1 inh -4, GRK2 aptamer HTS 1, Scp-1 inhibitor -10, STEP block 1, SUMO1-SIM PPI -1 and LMPTP block 0.
For O=C(NCCCN1CCN(c2ccccc2F)CC1)Nc1ccc(F)cc1 the results were DNMT1 inh -1, GRK2 aptamer HTS 0, Scp-1 inhibitor 1, STEP block -1, SUMO1-SIM PPI 1, LMPTP block -2, GRK2 inh confirm -1 and Aptamer quench SP 101.
For CSCC[C@H](NC(=O)Cc1c(C)c2c(cc(C)c3c(C)coc32)oc1=O)C(=O)O the results were DNMT1 inh 3, GRK2 aptamer HTS 97*, Scp-1 inhibitor -2, STEP block 0, SUMO1-SIM PPI -4, LMPTP block 0, GRK2 inh confirm -5 and Aptamer quench SP 95.
`N#CC(C#N)=C1NC(N)=C(C#N)C(c2ccccc2)=C1C#N` gave DNMT1 inh -3, GRK2 aptamer HTS 3, STEP block 2, SUMO1-SIM PPI 41* and LMPTP block 3.
Screening NC(=O)NC(=O)COC(=O)c1ccc(OC(F)(F)F)cc1 returned DNMT1 inh 2, GRK2 aptamer HTS 0, Scp-1 inhibitor 1, STEP block 0, SUMO1-SIM PPI -2 and LMPTP block 0.
Nc1ccn(C2OC(COC(=O)C34CC5CC(CC(C5)C3)C4)C(O)C2O)c(=O)n1 (centres undefined) was read as DNMT1 inh 5, Scp-1 inhibitor -5, STEP block -4, SUMO1-SIM PPI 12 and LMPTP block 1.
For COc1cc(CCC(=O)NCc2ccc(F)cc2)cc(OC)c1OC the results were DNMT1 inh 2, GRK2 aptamer HTS 35, Scp-1 inhibitor -12, STEP block -4, SUMO1-SIM PPI -4, LMPTP block -1, GRK2 inh confirm -6 and Aptamer quench SP 96.
C=C(C)CSc1nc2sc3c(c2c(=O)n1-c1ccccc1)CCN(C)C3 was read as DNMT1 inh 2, GRK2 aptamer HTS 37, Scp-1 inhibitor 12, STEP block 1, SUMO1-SIM PPI -13, LMPTP block 3, GRK2 inh confirm 1 and Aptamer quench SP 95.
`Cc1noc(C)c1NC(=O)N(C)C[C@H]1Oc2c(NC(=O)NC(C)C)cccc2C(=O)N([C@H](C)CO)C[C@@H]1C` gave DNMT1 inh 0, GRK2 aptamer HTS 3, Scp-1 inhibitor -8, STEP block -3, SUMO1-SIM PPI 1 and LMPTP block 0.

High-throughput results as filed in PubChem BioAssay.
